# Laboratory results: ChEMBL document CHEMBL5705897, “Characterization of WZ4003 and HTH-01-015 as selective inhibitors of the LKB1-tumour-suppressor-activated NUAK kinases” (Biochem J, 2014)
# The source made the active and inactive calls. The rule behind the calls is not given here.
# Assays:
# [1] = biological target: MAP/microtubule affinity-regulating kinase 3 (Homo sapiens) (UniProt P27448); assay: Inhibition of recombinant human N-terminal His6-tagged MARK3 (2 to 729 residues) expressed in baculovirus infected Sf21 cells assessed as remaining activity at 1 uM using CHKtide as substrate incubated for 30 mins in presence of [gamma-33P]ATP by filter binding method relative to control
# Summary of the method: (§1)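 Screened at the International Centre for Protein Kinase Profiling against a 140-kinase panel, with inhibitor at 0.1 or 1 μM; activity expressed as percentage of DMSO control reactions, mean of triplicate reactions.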
# [2] = biological target: Ribosomal protein S6 kinase alpha-1 (Homo sapiens) (UniProt Q15418); assay: Inhibition of recombinant human N-terminal His6-tagged RSK1 (1 to 735 residues) expressed in baculovirus infected Sf21 cells assessed as remaining activity at 1 uM using KKLNRTLSVA as substrate incubated for 30 mins in presence of [gamma-33P]ATP by filter binding method relative to control; summary of the method: as §1
# [3] = biological target: Protein kinase C alpha type (Homo sapiens) (UniProt P17252); assay: Inhibition of recombinant human N-terminal His6-tagged PKCalpha (1 to 672 residues) expressed in baculovirus infected Sf21 cells assessed as remaining activity at 1 uM using Histone H1 as substrate incubated for 30 mins in presence of [gamma-33P]ATP by filter binding method relative to control; summary of the method: as §1
# [4] = biological target: MAP kinase-interacting serine/threonine-protein kinase 2 (Homo sapiens) (UniProt Q9HBH9); assay: Inhibition of recombinant human N-terminal GST/C-terminal His6-tagged MNK2alpha (2 to 465 residues) expressed in Escherichia coli assessed as remaining activity at 1 uM using eIF4E as substrate incubated for 30 mins in presence of [gamma-33P]ATP by filter binding method relative to control; summary of the method: as §1
# [5] = biological target: MAP kinase-activated protein kinase 2 (Homo sapiens) (UniProt P49137); assay: Inhibition of recombinant human N-terminal GST/C-terminal Myc-tagged MAPKAPK2 (46 to 400 residues) expressed in Escherichia coli assessed as remaining activity at 1 uM using KKLNRTLSVA as substrate incubated for 30 mins in presence of [gamma-33P]ATP by filter binding method relative to control; summary of the method: as §1
# [6] = biological target: Serine/threonine-protein kinase Chk1 (Homo sapiens) (UniProt O14757); assay: Inhibition of recombinant human N-terminal GST-tagged CHK1 (1 to 476 residues) expressed in baculovirus infected Sf21 cells assessed as remaining activity at 1 uM using CHKtide as substrate incubated for 30 mins in presence of [gamma-33P]ATP by filter binding method relative to control; summary of the method: as §1
# [7] = biological target: Serine/threonine-protein kinase PLK1 (Homo sapiens) (UniProt P53350); assay: Inhibition of recombinant human N-terminal His6-tagged PLK1 (1 to 603 residues) expressed in baculovirus infected Sf21 cells assessed as remaining activity at 1 uM using ISDELMDATFADQEAKKK as substrate incubated for 30 mins in presence of [gamma-33P]ATP by filter binding method relative to control; summary of the method: as §1
# [8] = biological target: Dual specificity tyrosine-phosphorylation-regulated kinase 3 (Homo sapiens) (UniProt O43781); assay: Inhibition of recombinant human N-terminal GST-tagged DYRK3 (1 to 588 residues) expressed in Escherichia coli assessed as remaining activity at 1 uM using KKISGRLSPIMTEQ as substrate incubated for 30 mins in presence of [gamma-33P]ATP by filter binding method relative to control; summary of the method: as §1
# [9] = biological target: Platelet-derived growth factor receptor alpha (Homo sapiens) (UniProt P16234); assay: Inhibition of recombinant human PDGFRalpha (551 to 10589 residues) expressed in baculovirus infected Sf21 cells assessed as remaining activity at 1 uM using KKKKEEIYFFFG as substrate incubated for 30 mins in presence of [gamma-33P]ATP by filter binding method relative to control; summary of the method: as §1
# [10] = biological target: T1, NUAK family SNF1-like kinase 1 (Homo sapiens) (UniProt O60285); assay: Inhibition of NUAK1 (unknown origin) expressed in HEK293 cells assessed as reduction in MYPT1 phosphorylation at Ser445 residue at 30 uM incubated for 16 hrs by immunoblot analysis; format: cell-based
# T1 sequence (whole entry): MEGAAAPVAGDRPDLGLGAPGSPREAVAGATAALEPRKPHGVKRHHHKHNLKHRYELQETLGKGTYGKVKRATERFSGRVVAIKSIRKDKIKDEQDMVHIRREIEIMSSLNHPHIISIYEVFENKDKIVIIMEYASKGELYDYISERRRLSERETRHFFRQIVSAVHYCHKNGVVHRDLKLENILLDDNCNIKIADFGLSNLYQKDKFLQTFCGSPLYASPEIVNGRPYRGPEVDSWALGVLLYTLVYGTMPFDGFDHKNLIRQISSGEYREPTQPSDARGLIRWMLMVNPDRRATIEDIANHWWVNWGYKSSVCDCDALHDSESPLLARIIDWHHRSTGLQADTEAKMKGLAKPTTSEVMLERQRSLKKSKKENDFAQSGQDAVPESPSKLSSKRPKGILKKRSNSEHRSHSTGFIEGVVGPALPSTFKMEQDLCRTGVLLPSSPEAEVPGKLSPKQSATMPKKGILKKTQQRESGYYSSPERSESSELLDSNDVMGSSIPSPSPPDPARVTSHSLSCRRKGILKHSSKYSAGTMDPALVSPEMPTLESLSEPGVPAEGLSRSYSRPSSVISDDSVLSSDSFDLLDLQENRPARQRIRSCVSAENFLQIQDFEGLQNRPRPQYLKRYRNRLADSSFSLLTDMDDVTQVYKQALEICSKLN
# Summary of the method: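 HEK-293 Flp/In T-Rex cells stably expressing HA–NUAK1 or HA–NUAK1[A195T] (doxycycline 0.1 μg/ml, 16–24 h to induce) treated with inhibitor 16 h, then detached in EDTA-PBS dissociation buffer containing the same inhibitor concentration, tapped and spun 70 g 3 min; lysed, endogenous MYPT1 immunoprecipitated from 0.5 mg lysate and immunoblotted for p-Ser445 and total MYPT1; three separate experiments.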
# [11] = biological target: T1, NUAK family SNF1-like kinase 1 (Homo sapiens); assay: Inhibition of NUAK1 in human U2OS cells assessed as reduction in MYPT1 phosphorylation at Ser445 residues at 10 uM after 16 hrs by immunoblot analysis; format: cell-based
# Summary of the method: (§2)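 U2OS cells or NUAK1+/+ MEFs treated with or without 10 μM inhibitor for 16 h, then 20 min in EDTA-PBS dissociation buffer with 10 μM inhibitor or DMSO; detached by tapping and 70 g 3 min spin, lysed immediately and immunoblotted for MYPT1 p-Ser445; three separate experiments.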
# MEF = assay: Inhibition of NUAK1 in NUAK1+/+ MEF cells assessed as reduction in MYPT1 phosphorylation at Ser445 residues at 10 uM after 16 hrs by immunoblot analysis; format: cell-based; conditions: Mus musculus; summary of the method: as §2
# U2OS = assay: Inhibition of cell invasion in human U2OS cells at 10 uM incubated for 16 hrs by matrigel based transwell assay; format: functional
# Summary of the method: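 Growth-factor-reduced Matrigel Transwell invasion: U2OS cells serum-deprived 2 h, detached, 2.5×10^5 cells in DMEM/1% BSA added to upper chambers in triplicate, DMEM/10% FBS as chemoattractant below; 16 h at 37 °C, 5% CO2 with or without 10 μM inhibitor in both compartments; cells on lower filter face fixed, stained, imaged ×10 and counted; mean ± S.D.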
# Dual specificity tyrosine-phosphorylation-regulated kinase 3 (Homo sapiens), sequence (O43781 whole entry, the tested form may be a part): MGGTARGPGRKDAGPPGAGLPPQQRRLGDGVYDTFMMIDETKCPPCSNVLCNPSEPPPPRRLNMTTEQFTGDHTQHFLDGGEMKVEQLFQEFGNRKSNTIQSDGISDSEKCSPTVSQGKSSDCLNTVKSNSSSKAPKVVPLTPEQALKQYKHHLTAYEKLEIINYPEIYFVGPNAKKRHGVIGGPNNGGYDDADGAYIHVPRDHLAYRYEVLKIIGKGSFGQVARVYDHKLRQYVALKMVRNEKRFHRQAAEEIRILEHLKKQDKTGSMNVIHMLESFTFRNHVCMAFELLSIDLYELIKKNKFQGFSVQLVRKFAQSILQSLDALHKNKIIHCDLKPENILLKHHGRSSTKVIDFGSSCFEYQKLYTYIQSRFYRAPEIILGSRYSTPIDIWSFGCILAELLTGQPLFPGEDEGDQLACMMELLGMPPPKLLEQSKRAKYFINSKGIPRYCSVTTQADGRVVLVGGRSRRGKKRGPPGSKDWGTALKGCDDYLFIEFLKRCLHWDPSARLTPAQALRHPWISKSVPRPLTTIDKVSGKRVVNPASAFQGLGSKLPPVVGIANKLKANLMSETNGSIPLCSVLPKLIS
# Serine/threonine-protein kinase Chk1 (Homo sapiens), sequence (O14757 whole entry, the tested form may be a part): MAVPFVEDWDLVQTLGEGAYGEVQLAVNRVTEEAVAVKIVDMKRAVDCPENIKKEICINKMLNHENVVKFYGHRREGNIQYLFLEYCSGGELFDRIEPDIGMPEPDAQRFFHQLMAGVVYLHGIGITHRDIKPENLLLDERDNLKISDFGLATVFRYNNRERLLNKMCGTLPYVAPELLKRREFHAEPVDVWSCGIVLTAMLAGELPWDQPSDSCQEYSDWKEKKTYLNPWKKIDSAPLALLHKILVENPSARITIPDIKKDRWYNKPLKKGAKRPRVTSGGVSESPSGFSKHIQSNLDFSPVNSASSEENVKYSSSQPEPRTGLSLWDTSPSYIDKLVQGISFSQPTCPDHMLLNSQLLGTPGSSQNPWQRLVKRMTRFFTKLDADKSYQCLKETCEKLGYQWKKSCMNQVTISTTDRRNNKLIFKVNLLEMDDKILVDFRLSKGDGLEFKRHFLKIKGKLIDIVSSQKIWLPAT
# MAP/microtubule affinity-regulating kinase 3 (Homo sapiens), sequence (P27448 whole entry, looked up, the tested form may be a part): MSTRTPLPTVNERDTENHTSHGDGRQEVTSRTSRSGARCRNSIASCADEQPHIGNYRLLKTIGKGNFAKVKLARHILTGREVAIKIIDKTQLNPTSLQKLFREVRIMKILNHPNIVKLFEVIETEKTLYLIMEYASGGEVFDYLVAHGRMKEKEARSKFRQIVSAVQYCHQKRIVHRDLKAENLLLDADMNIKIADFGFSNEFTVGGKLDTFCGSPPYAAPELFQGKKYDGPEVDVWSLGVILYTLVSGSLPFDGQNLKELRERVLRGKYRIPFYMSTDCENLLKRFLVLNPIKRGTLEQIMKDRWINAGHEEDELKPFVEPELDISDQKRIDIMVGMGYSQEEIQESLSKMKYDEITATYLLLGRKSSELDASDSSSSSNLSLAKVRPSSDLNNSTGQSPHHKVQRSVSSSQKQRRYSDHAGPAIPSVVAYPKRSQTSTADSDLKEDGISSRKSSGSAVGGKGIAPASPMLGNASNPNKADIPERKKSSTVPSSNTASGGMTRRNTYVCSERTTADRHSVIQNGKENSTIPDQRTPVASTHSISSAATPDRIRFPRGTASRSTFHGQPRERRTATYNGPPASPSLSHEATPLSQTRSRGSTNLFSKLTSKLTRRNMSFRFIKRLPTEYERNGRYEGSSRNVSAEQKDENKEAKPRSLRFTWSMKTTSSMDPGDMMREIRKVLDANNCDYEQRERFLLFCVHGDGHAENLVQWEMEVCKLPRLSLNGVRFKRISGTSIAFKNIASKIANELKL
# Ribosomal protein S6 kinase alpha-1 (Homo sapiens), sequence (Q15418 whole entry, the tested form may be a part): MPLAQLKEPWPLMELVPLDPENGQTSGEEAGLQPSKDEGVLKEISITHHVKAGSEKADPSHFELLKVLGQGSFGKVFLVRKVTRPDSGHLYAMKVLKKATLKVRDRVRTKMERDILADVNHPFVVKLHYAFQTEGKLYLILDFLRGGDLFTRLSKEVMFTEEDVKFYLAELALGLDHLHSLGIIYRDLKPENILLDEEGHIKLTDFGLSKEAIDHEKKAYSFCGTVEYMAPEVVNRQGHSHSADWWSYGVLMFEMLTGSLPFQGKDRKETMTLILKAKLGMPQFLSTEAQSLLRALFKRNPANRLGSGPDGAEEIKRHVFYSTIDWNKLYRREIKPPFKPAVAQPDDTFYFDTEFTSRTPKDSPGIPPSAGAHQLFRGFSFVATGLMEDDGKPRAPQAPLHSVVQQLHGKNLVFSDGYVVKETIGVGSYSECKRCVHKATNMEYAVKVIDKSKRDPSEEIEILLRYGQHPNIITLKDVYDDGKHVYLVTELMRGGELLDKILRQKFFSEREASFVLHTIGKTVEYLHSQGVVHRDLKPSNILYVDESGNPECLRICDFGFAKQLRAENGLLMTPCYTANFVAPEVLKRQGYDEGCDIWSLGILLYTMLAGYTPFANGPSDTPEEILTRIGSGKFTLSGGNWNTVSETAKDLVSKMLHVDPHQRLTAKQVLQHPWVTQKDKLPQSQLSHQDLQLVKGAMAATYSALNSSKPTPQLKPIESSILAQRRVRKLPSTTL
# Serine/threonine-protein kinase PLK1 (Homo sapiens), sequence (P53350 whole entry, the tested form may be a part): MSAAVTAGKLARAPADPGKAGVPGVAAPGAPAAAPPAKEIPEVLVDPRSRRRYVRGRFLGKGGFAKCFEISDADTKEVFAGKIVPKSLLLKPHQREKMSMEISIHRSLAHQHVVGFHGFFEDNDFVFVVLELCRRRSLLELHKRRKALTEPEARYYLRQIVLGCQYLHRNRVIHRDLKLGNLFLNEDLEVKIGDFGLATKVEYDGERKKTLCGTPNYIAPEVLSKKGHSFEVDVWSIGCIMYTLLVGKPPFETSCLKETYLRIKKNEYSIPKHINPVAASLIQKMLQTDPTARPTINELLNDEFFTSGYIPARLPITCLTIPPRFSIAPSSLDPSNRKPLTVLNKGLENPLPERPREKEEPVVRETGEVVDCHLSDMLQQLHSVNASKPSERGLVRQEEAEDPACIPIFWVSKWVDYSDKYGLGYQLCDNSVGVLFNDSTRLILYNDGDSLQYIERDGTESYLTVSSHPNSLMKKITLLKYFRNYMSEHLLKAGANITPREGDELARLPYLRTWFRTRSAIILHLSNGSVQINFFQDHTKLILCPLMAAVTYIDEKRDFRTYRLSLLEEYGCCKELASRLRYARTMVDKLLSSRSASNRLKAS
# MAP kinase-activated protein kinase 2 (Homo sapiens), sequence (P49137 whole entry, looked up, the tested form may be a part): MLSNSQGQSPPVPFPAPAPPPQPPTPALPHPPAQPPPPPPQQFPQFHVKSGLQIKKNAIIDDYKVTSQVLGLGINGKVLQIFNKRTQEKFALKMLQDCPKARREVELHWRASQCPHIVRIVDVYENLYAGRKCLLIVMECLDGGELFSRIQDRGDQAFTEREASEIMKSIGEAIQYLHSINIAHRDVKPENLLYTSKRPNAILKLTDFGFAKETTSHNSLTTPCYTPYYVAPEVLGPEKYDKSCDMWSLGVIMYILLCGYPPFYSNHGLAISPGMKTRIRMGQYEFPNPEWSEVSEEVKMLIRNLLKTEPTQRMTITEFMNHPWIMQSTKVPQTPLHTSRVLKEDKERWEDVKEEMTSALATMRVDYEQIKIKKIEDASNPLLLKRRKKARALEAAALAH
# MAP kinase-interacting serine/threonine-protein kinase 2 (Homo sapiens), sequence (Q9HBH9 whole entry, looked up, the tested form may be a part): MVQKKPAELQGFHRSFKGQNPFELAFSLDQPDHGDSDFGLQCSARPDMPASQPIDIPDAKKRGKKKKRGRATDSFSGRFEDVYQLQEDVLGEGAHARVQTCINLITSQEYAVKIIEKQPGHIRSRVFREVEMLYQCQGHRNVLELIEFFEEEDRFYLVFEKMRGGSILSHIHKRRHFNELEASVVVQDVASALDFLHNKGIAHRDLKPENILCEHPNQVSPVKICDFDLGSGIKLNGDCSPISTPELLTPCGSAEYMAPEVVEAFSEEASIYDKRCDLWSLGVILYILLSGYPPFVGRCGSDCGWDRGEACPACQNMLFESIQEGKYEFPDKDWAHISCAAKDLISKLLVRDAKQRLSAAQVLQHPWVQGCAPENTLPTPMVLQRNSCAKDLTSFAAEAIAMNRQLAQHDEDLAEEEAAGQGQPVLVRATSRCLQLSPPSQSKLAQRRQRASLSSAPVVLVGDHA
compound,measurement,setting,value
CCC(=O)Nc1cccc(Oc2nc(Nc3ccc(N4CCN(C)CC4)cc3OC)ncc2Cl)c1,Activity,[1],51%
same,Activity,[2],67%
same,Activity,[3],77%
same,Activity,[4],84%
same,Activity,[5],82%
same,Activity,[6],58%
same,Activity,[7],84%
same,Activity,[8],71%
same,Activity,[9],96%
same,inhibition,[10],Active
same,inhibition,[11],Active
same,inhibition,MEF,Active
same,inhibition,U2OS,Active
